Measurements reported in PMC12966599 (Journal of Pharmaceutical Analysis, 2025).
Changes are numbered by the printed parent chain. “Also recorded” adds a separate entry of the source.

How the values were obtained:
[1] = system: p-ERK in H1975 cells; test: ERK phosphorylation in cells; format: cell-based; details: 10 μM
Method in brief: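 H1975 cells, grown in RPMI-1640 with 10% FBS, were exposed to 10 μM compound and lysed in RIPA buffer with phosphatase and protease inhibitors. Proteins were separated and transferred. Blots were probed overnight at 4 °C with antibodies to p-ERK1/2, total ERK and β-actin diluted in 5% BSA, then developed by enhanced chemiluminescence.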

[2] = target: T1, SHP2^D61V (Homo sapiens, UniProt Q06124, D61V); test: Inhibition of oncogenic mutant SHP2^D61V; format: biochemical
T1 sequence (Q06124 1-525 D61V): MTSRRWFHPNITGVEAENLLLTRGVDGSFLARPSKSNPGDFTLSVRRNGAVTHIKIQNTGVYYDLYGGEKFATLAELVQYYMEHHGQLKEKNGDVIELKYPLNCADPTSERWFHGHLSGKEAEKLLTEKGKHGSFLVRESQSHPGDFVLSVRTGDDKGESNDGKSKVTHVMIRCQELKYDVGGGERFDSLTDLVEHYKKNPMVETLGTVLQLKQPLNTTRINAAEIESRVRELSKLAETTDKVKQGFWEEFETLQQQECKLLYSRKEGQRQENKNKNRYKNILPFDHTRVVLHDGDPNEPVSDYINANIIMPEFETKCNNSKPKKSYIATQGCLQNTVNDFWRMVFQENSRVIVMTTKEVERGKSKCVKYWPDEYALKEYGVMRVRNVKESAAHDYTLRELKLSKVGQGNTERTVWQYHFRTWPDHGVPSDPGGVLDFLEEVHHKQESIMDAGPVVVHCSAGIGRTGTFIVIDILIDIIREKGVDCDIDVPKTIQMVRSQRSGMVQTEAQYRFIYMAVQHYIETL

[3] = target: T2, SHP2-PTP^Q510A (Homo sapiens, UniProt Q06124, Q510A); test: BLI assay, SHP2-PTP^Q510A; format: binding
T2 sequence (Q06124 237-529 Q510A): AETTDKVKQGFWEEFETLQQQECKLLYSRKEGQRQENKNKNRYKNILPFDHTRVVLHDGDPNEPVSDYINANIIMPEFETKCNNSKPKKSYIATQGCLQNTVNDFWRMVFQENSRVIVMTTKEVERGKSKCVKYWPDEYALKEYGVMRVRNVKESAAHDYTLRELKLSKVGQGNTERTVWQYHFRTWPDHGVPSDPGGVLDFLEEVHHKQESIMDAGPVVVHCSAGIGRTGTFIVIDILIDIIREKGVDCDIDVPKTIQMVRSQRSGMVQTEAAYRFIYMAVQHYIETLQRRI

[4] = target: T3, PTPN12 (PTP-PEST) (Homo sapiens, UniProt Q05209); test: Phosphatase selectivity, PTPN12; format: biochemical
T3 sequence (Q05209 1-305): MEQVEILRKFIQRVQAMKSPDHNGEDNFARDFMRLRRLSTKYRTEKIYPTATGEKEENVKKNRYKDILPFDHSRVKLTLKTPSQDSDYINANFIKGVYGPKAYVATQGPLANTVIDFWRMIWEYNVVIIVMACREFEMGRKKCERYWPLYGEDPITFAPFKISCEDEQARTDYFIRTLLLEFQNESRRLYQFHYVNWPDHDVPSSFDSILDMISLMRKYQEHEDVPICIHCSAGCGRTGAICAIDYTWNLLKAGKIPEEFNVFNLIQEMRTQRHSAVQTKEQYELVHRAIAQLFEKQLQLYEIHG

[5] = target: T4, SHP2^E76K (Homo sapiens, UniProt Q06124, E76K); test: Inhibition of oncogenic mutant SHP2^E76K; format: biochemical
T4 sequence (Q06124 1-525 E76K): T1 sequence (Q06124 1-525 D61V) with V61D, E76K

[6] = target: T5, SHP2-PTP^R465A (Homo sapiens, UniProt Q06124, R465A); test: BLI assay, SHP2-PTP^R465A; format: binding
T5 sequence (Q06124 237-529 R465A): T2 sequence (Q06124 237-529 Q510A) with R229A, A274Q

[7] = target: T6, LMWPTP (ACP1) (Homo sapiens, UniProt P24666); test: Phosphatase selectivity, LMWPTP; format: biochemical
T6 sequence (P24666 1-158): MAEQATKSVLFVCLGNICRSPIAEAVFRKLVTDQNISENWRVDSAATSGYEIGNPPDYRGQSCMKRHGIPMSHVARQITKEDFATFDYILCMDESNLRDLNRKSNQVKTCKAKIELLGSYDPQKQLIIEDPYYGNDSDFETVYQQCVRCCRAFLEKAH

[8] = target: PTPN6 (SHP1) (Homo sapiens, UniProt P29350); test: Phosphatase selectivity, PTPN6; format: biochemical
Sequence of PTPN6 (SHP1) (P29350 1-597 isoform P29350-3): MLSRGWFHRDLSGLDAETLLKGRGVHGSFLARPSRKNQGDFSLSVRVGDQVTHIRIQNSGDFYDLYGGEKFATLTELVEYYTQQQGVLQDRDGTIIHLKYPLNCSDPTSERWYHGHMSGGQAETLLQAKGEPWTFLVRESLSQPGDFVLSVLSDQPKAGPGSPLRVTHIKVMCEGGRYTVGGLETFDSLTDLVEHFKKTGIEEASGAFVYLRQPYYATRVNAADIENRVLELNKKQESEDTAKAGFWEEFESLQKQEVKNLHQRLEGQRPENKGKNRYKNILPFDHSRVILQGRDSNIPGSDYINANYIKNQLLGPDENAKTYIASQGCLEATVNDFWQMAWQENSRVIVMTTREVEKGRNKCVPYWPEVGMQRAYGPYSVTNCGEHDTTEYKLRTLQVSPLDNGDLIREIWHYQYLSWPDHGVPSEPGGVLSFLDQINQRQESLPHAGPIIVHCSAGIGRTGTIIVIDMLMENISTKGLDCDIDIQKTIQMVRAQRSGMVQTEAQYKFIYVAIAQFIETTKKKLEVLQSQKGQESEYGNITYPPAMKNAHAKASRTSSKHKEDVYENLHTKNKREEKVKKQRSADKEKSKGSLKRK

[9] = target: T7, SHP2-FL (Homo sapiens, UniProt Q06124); test: SHP2-FL inhibition assay; format: biochemical
T7 sequence (Q06124 1-525): T1 sequence (Q06124 1-525 D61V) with V61D

[10] = system: NCI-H1975 cells; test: Colony formation assay; format: cell-based; details: measured 10 days after compound treatment
Method in brief: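 About 10^3 H1975 cells per well in RPMI-1640 with 10% FBS were allowed to adhere overnight and treated the next day. Medium and compound were renewed every 3–4 days. When untreated wells reached confluence, colonies were fixed with formaldehyde, stained with 0.2% crystal violet and scanned.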

[11] = system: H1975 xenograft; test: NCI-H1975 xenograft model; format: in vivo, BALB/c nude mice
Method in brief: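 Female BALB/c nude mice, five weeks old, received a subcutaneous H1975 suspension (5 × 10^6/mL) in the right flank. At a mean tumor volume of 50–100 mm3 they were randomised into three groups. Compound in 0.5% CMC-Na was given intragastrically at 20 mg/kg/day; controls received vehicle. Body weight and tumor volume were recorded every two days. Tumor sections were stained for Ki-67, and tumor lysates were immunoblotted for p-ERK. Data are mean ± SD with two-sided t-test.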

[12] = target: PTPRA (RPTPα) (Homo sapiens, UniProt P18433); test: Phosphatase selectivity, PTPRA; format: biochemical
Sequence of PTPRA (RPTPα) (P18433 183-802): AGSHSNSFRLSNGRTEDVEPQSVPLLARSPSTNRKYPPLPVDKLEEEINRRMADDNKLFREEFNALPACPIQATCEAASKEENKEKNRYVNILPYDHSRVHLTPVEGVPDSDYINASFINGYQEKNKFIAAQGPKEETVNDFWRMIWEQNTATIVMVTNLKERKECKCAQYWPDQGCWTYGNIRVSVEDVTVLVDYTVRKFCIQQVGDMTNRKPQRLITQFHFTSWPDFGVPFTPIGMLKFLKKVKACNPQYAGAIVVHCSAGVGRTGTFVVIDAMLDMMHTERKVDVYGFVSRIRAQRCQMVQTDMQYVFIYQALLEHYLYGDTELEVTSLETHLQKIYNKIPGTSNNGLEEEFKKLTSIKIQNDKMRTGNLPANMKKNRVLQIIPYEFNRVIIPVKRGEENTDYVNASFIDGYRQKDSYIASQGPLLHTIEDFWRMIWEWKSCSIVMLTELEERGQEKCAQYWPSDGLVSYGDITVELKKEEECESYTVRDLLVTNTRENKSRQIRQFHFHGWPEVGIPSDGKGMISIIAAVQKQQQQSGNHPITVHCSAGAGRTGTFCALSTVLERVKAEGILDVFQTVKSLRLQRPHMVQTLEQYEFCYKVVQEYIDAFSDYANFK

[13] = target: T8, PTPN1 (PTP1B) (Homo sapiens, UniProt P18031); test: Phosphatase selectivity, PTPN1; format: biochemical
T8 sequence (P18031 1-321): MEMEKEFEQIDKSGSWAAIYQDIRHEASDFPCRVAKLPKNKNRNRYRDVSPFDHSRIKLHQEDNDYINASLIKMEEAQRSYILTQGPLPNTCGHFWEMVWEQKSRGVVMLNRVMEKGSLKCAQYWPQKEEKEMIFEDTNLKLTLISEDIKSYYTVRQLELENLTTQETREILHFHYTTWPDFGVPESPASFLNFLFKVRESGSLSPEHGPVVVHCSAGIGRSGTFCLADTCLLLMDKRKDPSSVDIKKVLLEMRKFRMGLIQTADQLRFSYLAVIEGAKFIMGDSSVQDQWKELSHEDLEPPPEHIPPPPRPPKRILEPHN

[14] = target: T9, SHP2-PTP (Homo sapiens, UniProt Q06124); test: SHP2-PTP inhibition assay; format: biochemical; details: for IC50: IC50 (SHP2-PTP), DiFMUP substrate
T9 sequence (Q06124 237-529): T2 sequence (Q06124 237-529 Q510A) with A274Q

[15] = system: SHP2 knockdown H1975 cells; test: Cell proliferation in SHP2 knockdown cells; format: cell-based; details: SHP2 siRNA treated H1975 cells versus H1975
[16] = system: NCI-H1975 cells; test: Cell proliferation assay; format: cell-based; details: CCK-8, day 3
Method in brief: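 About 1.5 × 10^3 H1975 cells per well, in RPMI-1640 with 10% FBS, were treated with compound at 0–50 μM. On day 3 CCK-8 reagent was added and optical density read. Untreated wells served for background correction.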

[17] = target: T10, SHP2^T253M (Homo sapiens, UniProt Q06124, T253M); test: Inhibition of tunnel-site mutant SHP2^T253M; format: biochemical
T10 sequence (Q06124 1-525 T253M): T1 sequence (Q06124 1-525 D61V) with V61D, T253M

[18] = system: SHP2; details: read-out: IC50 against SHP2; previous study; ref 22 (Liu et al.); cited from earlier work
[19] = 20 mg/kg/day oral, versus vehicle

Cc1cccc2c3c(ccc12)C1=C(C(=O)C3=O)[C@@H](C)CO1 [DHT, dihydrotanshinone I]
ERK phosphorylation (Western blot) [1]: significant decrease | IC50 [2]: 1.34 ± 0.36 µM | direct interaction with SHP2-PTP^Q510A (BLI) [3]: significantly abolished the direct interaction | IC50 [4]: 32.1 ± 3.8 µM | IC50 [5]: 1.61 ± 0.26 µM | direct interaction with SHP2-PTP^R465A (BLI) [6]: significantly abolished the direct interaction | IC50 [7]: > 100 µM | IC50 [8]: 2.5 ± 0.3 µM | SHP2-FL inhibitory activity (in words) [9]: comparable inhibitory activity | colony formation of NCI-H1975 cells [10]: significant suppression | body weight change ([11]; 20 mg/kg/day oral, full treatment course): No body weight loss | Ki-67 staining in tumor tissue [11, 19]: reduced Ki-67 staining positive areas | MAPK phosphorylation in tumor tissue [11, 19]: marked decrease | tumor growth in NCI-H1975 xenograft ([11]; oral gavage 20 mg/kg daily, 20-day treatment, versus vehicle, 20 mg/kg): significant tumor growth suppression; also recorded: modest anti-tumor effect | IC50 [12]: 50.4 ± 5.3 µM | IC50 [13]: 9.3 ± 0.94 µM | fold higher inhibitory potency against SHP2 than cryptotanshinone ([14]; DiFMUP screening, versus cryptotanshinone): 4.7 fold | IC50 [14]: 1.06 ± 0.21 µM | fold lower SHP2-PTP IC50 than tanshinone IIA ([14]; versus tanshinone IIA): 13 fold | sensitivity of SHP2-depleted H1975 cells (anti-proliferation) [15]: significantly lower sensitivity | proliferation of NCI-H1975 cells [16]: significant suppression

C[C@@H]1OCC2(CCN(c3cnc(Sc4ccnc(N)c4Cl)c(N)n3)CC2)[C@@H]1N [TNO155]
effect of SHP2^T253M mutation on efficacy (in words) [17]: eliminated the efficacy

Cc1coc2c1C(=O)C(=O)c1c-2ccc2c(C)cccc12 [Tanshinone I]
IC50 [14]: 3.3 ± 1.2 µM

C[C@H]1COC2=C1C(=O)C(=O)c1c2ccc2c1CCCC2(C)C [Cryptotanshinone]
IC50 [18]: 22.5 µM
